Assay outcomes deposited in PubChem by The Scripps Research Institute Molecular Screening Center.
HTRA1 inhibitor: blocks human HTRA1 serine peptidase; Q92743; recombinant HTRA1, FP-rhodamine activity-based probe, fluorescence polarization; inhibition, % at 5.96 µM; 0.5% of 340,000 active; in the data active means inhibition above about 36%;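 further: 0% = enzyme with DMSO and 100% = wells lacking enzyme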
PRMT1 inh: PRMT1 (human) inhibition, primary screen; Q99873; recombinant PRMT1, activity-based probe fluorescence polarization; inhibition, % at 2.79 µM; 1.3% of 370,000 active;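 active means inhibition above about 21% made by adding two undisclosed values, limit read from the data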
mABHD4 FP: ABHD4 (mouse) inhibition, primary FP screen. purified mABHD4, FP-Rh probe fluorescence polarization. AID 720543. inhibition, % at 8.92 µM. 0.54% of 370,000 active. Q8VD66;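 active means inhibition exceeding the mean over every tested compound plus 3 SD, cut at about 30% in these data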;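 further: 0% = plate median of compound wells and 100% = S159A mutant with DMSO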
Target sequence (Q8VD66 whole entry, looked up): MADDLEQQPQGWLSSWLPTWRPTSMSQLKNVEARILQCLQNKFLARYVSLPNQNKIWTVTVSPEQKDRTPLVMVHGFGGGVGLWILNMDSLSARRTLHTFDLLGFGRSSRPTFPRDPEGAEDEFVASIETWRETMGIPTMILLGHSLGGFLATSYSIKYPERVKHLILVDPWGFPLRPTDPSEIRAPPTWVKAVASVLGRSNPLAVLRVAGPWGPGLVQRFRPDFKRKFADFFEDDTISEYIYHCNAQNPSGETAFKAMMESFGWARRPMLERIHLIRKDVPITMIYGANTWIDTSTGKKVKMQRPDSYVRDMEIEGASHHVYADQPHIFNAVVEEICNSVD
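Test system: mABHD4 protein; Read-out basis: % inhibition; Incubation: 45 min + 60 min at 25 °C; Repeats: single replicate; Technique: fluorescence polarization with parallel and perpendicular emission, 525/598 nm; Compound: 8.92 µM, single dose; Benchmarks: full inhibition S159A mutant plus DMSO, zero as sample-well median.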
LEDGF integ inh: blocks HIV-1 LEDGF/p75-dependent DNA integration; inhibition, % at 3.7 µM; 0.64% of 370,000 active; TR-FRET IN-LEDGF/p75 DNA integration, Eu/Cy5;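 active means inhibition above the screen-wide mean plus 3 SD, cut at about 13% in these data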;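 further: signal is the Cy5 over europium emission ratio at 671 and 618 nm; 0% = plate median of compound wells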
rCAG binder: molecules binding r(CAG) RNA repeats. inhibition, % at 3 µM. 1.3% of 370,000 active. r(CAG) RNA repeat, TO-PRO-1 dye displacement fluorescence;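 active means inhibition above the plate cutoff, the mean of all test compounds on that plate plus 3 SD, cut at about 35% in these data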;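 further: 0% = DMSO alone and 100% = 100 µM mitoxantrone as full dye displacement; higher means more dye released from RNA so lower well fluorescence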
DAGLB inhibitor: blocks human DAGLB lipase activity | Q8NCG7 | HEK293T DAGLB membrane lysate, EnzChek fluorogenic substrate | inhibition, % at 5.17 µM | 0.059% of 340,000 active | AID 504411; in the data active means inhibition above about 34%;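 further: 0% = enzyme with vehicle and 100% = wells lacking enzyme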
HTRA1 conf: HTRA1 (human) inhibition, confirmation; shares compounds with HTRA1 inhibitor; recombinant HTRA1, FP-rhodamine activity-based probe, fluorescence polarization; inhibition, % at 5.96 µM; 66% of 1,600 active; AID 540248;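 active means mean inhibition over three repeats above a set limit taken from the earlier primary screen, cut at about 37% in these data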;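 further: 0% = HTRA1 with DMSO and 100% = wells lacking HTRA1; inhibitors block probe binding so polarization drops and inhibition rises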
rCAG binder conf: r(CAG) RNA repeat binding, confirmation; TO-PRO-1 dye displacement fluorescence; 70% of 4,300 active; inhibition, % at 3 µM; shares compounds with rCAG binder;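 active means inhibition above a per-plate cutoff, the mean inhibition of sample wells plus 3 SD, cut at about 35% in these data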;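 further: loss of TO-PRO-1 fluorescence as compound displaces dye from 1x1 AA loop RNA; 0% = DMSO only wells and 100% = 100 µM mitoxantrone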
dCAG dye counter: counter-screen for rCAG RNA binders: DNA CAG dye complex inhibitors | shares compounds with rCAG binder | 94% of 4,300 active | d(CAG) DNA oligo TO-PRO-1 dye displacement, fluorescence | inhibition, % at 3 µM | AID 652068;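 active means inhibition above its plate's cutoff, the mean test-well inhibition plus 3 SD, cut at about 4.8% in these data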;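 further: 0% = DNA dye mix with DMSO and 100% = 100 µM mitoxantrone; hits displace the dye from DNA and so lower well fluorescence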
Numbers without * were called inactive; . = no result shown; + = active, no number. Compounds with a hit are over-represented: about 3.2% of the library has one in this group of screens.

SMILES	HTRA1 inhibitor	PRMT1 inh	mABHD4 FP	LEDGF integ inh	rCAG binder	DAGLB inhibitor	HTRA1 conf	rCAG binder conf	dCAG dye counter
Cc1ccc(/C=C/C(=O)c2ccccc(=O)c2O)cc1C	37*	13	29	7	29	10	44*	.	.
COc1ccc(Cc2nnc(SCC(=O)Nc3cc(Cl)ccc3OC)[nH]c2=O)cc1	-12	4	-6	1	51*	8	.	50*	16*
Cc1cc(NS(=O)(=O)c2ccc(NC(=O)/C=C/c3ccccc3)cc2)nc(C)n1	-7	-3	-17	-3	14	3	.	.	.
CN1CCN(Cc2cc(COCc3ccccc3)c3cccnc3c2O)CC1	50*	-3	-2	-6	-6	1	87*	.	.
C=CCn1c(SCC(=O)Nc2cc(C)on2)nnc1-c1ccccc1OC	3	1	1	-1	0	0	.	.	.
O=C1CC(Nc2ccc(N3CCOCC3)cc2)C(=O)N1Cc1ccccc1 (stereo unspecified)	49*	12	49*	22*	35*	12	12	8	6.9*
Cc1cc(NS(=O)(=O)c2ccc(NC(=O)COc3ccc(Cl)c(C)c3)cc2)no1	-16	2	-11	3	41*	4	.	32	8.3*
O=C(O)/C(=C\c1cn(-c2ccccc2)nc1-c1cccnc1)NC(=O)c1ccccc1	-6	0	4	2	2	-1	.	.	.
N#CC1C(=N)Cc2ccccc2-c2ccccc21 (stereo unspecified)	-12	1	-8	2	2	2	.	.	.
O=C(N/N=C/c1ccc(-c2ccc(S(=O)(=O)Nc3ncccn3)cc2)o1)c1cc2ccccc2cc1O	57*	17	1	10	82*	22	66*	75*	39*
O=C1CCCC(=NNC(=O)c2cc3ccccc3cc2O)C1	25	.	.	.	.	-8	.	.	.
Cc1cc(C)c2nc(NNC(=O)c3ccc(S(=O)(=O)N4CCCC(C)C4)cc3)sc2c1 (stereo unspecified)	51*	3	-1	10	47*	-2	54*	52*	23*
Cc1cc(C)c2nc(NNC(=O)c3ccc(S(=O)(=O)N4CC(C)CC(C)C4)cc3)sc2c1 (stereo unspecified)	54*	12	1	15*	43*	-13	61*	49*	24*
CC(C)CNC(=O)C1Nc2ccc(OC(F)(F)F)cc2C2C=CCC12 (stereo unspecified)	9	14	11	1	21	-8	.	.	.
Cc1ccccc1NC(=O)n1ncc2cc(Cl)ccc21	6	6	6	-6	1	-4	.	.	.
O=C(O)c1cc(S(=O)(=O)N2CCCCCC2)ccc1Cl	4	0	3	0	4	0	.	.	.
CCCSc1nnc(-c2cccc(S(=O)(=O)N(C)C)c2)n1-c1cc(OC)ccc1OC	-8	-3	3	3	0	-2	.	.	.
O=c1cc(-c2ccc(O)c(O)c2)oc2ccc3ccccc3c12	69*	5	23	-4	41*	13	70*	59*	28*
O=C(/C(=N/N=C/c1ccc(O)c(O)c1)c1ccccc1)c1ccccc1	41*	3	16	-5	37*	8	78*	51*	27*
CCOC(=O)c1c(-c2ccccc2)csc1N1C(=O)Nc2ccccc2N1O	1	-2	1	4	50*	5	.	38*	8.8*
CC(=C1SC(=S)NC1=O)c1ccc(Cl)c(O)c1	.	2	-15	-4	4	.	.	.	.
Cn1c(CN2CCOCC2)nnc1SCC(N)=O	4	3	-2	-4	-4	-2	.	.	.
O=C(CSc1nc(=O)[nH]c2c1CCCC2)Nc1ccc(F)cc1F	0	-1	2	5	0	-3	.	.	.
COc1ccc(S(=O)(=O)Nc2ccc(O)c(Sc3ncn[nH]3)c2)cc1	2	6	7	-3	1	0	.	.	.
Oc1ccccc1N=N/C(=N/Nc1ccccc1O)c1ccccc1	9	4	0	0	19	1	.	.	.
SMILES	HTRA1 inhibitor	PRMT1 inh	mABHD4 FP	LEDGF integ inh	rCAG binder	DAGLB inhibitor	HTRA1 conf	rCAG binder conf	dCAG dye counter
COC(=O)c1ccc(NC(=O)CN2C(=O)NC3(CCC(C)CC3)C2=O)cc1 (stereo unspecified)	12	-4	-1	-1	2	-1	.	.	.
C=CCn1c(SCC(=O)c2cc(C)n(CCOC)c2C)nc2sc(C)c(C)c2c1=O	-2	4	-7	5	3	-1	.	.	.
COc1ccccc1N1CCN(C2CC(=O)N(c3cccc(Cl)c3)C2=O)CC1 (stereo unspecified)	8	9	-3	2	2	-3	.	.	.
Cc1ccc(C2=NC(=O)/C(=C/c3cc(O)c(O)c(Br)c3)S2)cc1	67*	23*	22	89*	84*	14	71*	86*	52*
O=[N+]([O-])c1ccc(N/N=C/c2cccc(O)c2O)c(S(=O)(=O)N2CCOCC2)c1	59*	18	24	9	35*	13	54*	33	18*
Cc1ccc(NC(=O)CC(=O)c2ccc([N+](=O)[O-])cc2)cc1S(=O)(=O)Nc1cccc(Cl)c1	33	-2	-64	-1	50*	8	.	64*	25*
Cc1ccc(S(=O)(=O)C(C#N)c2nc3ccccc3nc2OCCO)cc1 (stereo unspecified)	-2	-3	3	2	62*	3	.	52*	15*
N/C(Cc1ccc(Cl)c(Cl)c1)=N\OC(=O)c1ccc(Br)o1	+	2	-3	-4	-2	-13	-5	.	.
Cc1cccc(NC(=S)N/N=C/c2ccc([N+](=O)[O-])s2)c1	60*	1	-3	4	36*	14	67*	18	11*
Cc1[nH]n(-c2ccccc2)c(=O)c1N=Nc1ccccc1O	43*	2	-53	-9	40*	31	31	27	13*
CC(C)(C)c1ccc(S(=O)(=O)NC(=O)C2(C)CCN2C(=O)CC2CCCCC2)cc1 (stereo unspecified)	.	2	15	-1	44*	.	.	31	5.3*
CC(=O)c1c(COC(=O)c2ccco2)nc2ccccc2[n+]1[O-]	11	-2	5	-2	0	-1	.	.	.
Cc1cc(Cl)ccc1N=C1N=C(N)c2ccccc21	2	-2	-3	1	0	-4	.	.	.
Cc1cc2cc(CNC(=S)NCc3ccccc3)ccc2n1C	49*	1	14	1	6	9	-16	.	.
CCOc1ccc(N/C(C)=C/C(=O)c2ccc(C)o2)cc1	3	3	3	-1	2	-1	.	.	.
O=C(NNc1nc2ccc(Cl)cc2s1)c1cc(-c2cccs2)nc2ccccc12	42*	-4	-6	6	55*	5	56*	50*	25*
